Experimental data as given in publication PMC4051287 (Molecular cancer therapeutics, 2014).
Square brackets hold non-standard residues; d marks the D form. Peptide text beside a SMILES is read from it. * marks the point of attachment. Dolaproine = CO[C@@H]([C@@H]1CCCN1)[C@@H](C)C(=O)O; Dil = CC[C@H](C)[C@H](NC)[C@@H](CC(=O)O)OC; X1 = C[C@@H](N*)[C@@H](O)c1ccccc1; NMeV = CN[C@H](C(=O)O)C(C)C

Assays:
[1] = cited from earlier work
[2] = test system: Py230 tumors; test: Therapeutic study, Py230 syngeneic tumors; type: in vivo, mice
How it was run: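 Tumors reach 5–7 mm diameter in 5–6 weeks. Test compound (MMAE conjugate) dosed at 0.2mg/kg MMAE, ~6.5 nanomoles of conjugate. Free MMAE and controls run alongside. Tumor volume followed.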

CC[C@H](C)[C@@H]([C@@H](CC(=O)N1CCC[C@H]1[C@H](OC)[C@@H](C)C(=O)N[C@H](C)[C@@H](O)c1ccccc1)OC)N(C)C(=O)[C@@H](NC(=O)[C@@H](NC)C(C)C)C(C)C [MMAE, Monomethylauristatin E] (H-[NMeV]V[Dil][Dolaproine]-X1)
maximum tolerated dose [1]: 0.5 to 1.0 mg/kg | final tumor mass, dose finding ([2]; Py230, MMAE at concentrations up to 0.6mg/kg): Only the tumors treated at the highest dose had a reduction in final mass | effect on tumor growth ([2]; Py230, immunocompetent mice, 0.2mg/kg MMAE): no impact on tumor growth
